In ChEMBL document CHEMBL5512625, “Design, synthesis, and biological evaluation of first-in-class indomethacin-based PROTACs degrading SARS-CoV-2 main protease and with broad-spectrum antiviral activity” (Eur J Med Chem, 2024):
≈ marks a conversion by molar mass, not a printed value. Calls of active or inactive are those of the source. The rule behind the calls is not given here.

What was measured:
[1] = system: Vero C1008; experiment: Cytotoxicity against African green monkey Vero E6 cells assessed as reduction in cell viability incubated for 72 hrs by Alamar blue assay; assay type: toxicity, cell-based; conditions: chlorocebus sabaeus, vero c1008, 72 h
[2] = molecular target: Replicase polyprotein 1ab (Severe acute respiratory syndrome coronavirus 2, UniProt P0DTD1); experiment: Binding affinity to NT650-labeled recombinant SARS CoV-2 MPro assessed as protein stability by measuring dissociation constant by MST analysis
[3] = Cytotoxicity against African green monkey Vero cells assessed as reduction in cell viability incubated for 72 hrs by MTT assay; assay type: toxicity, cell-based; conditions: chlorocebus sabaeus
[4] = system: SARS-CoV-2; experiment: Antiviral activity against SARS CoV-2 NL/2020 infected in African green monkey Vero E6 cells incubated for 3 days by plaque reduction assay; assay type: functional, organism-based; conditions: Severe acute respiratory syndrome coronavirus 2, NL/2020, Vero C1008, 72 h
[5] = Cytotoxicity against human MRC5 cells assessed as reduction in cell viability incubated for 72 hrs by MTT assay; assay type: toxicity, cell-based
[6] = Kinetic solubility in universal buffer incubated for 90 mins by microplate shaker method; assay type: physicochemical; conditions: for solubility kinetic at 1.5 h: universal buffer, read-out: Kinetic_solubility; for Kinetic_solubility: buffer, 1.5 h, BLD = below limit of detection
How it was run: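 Universal buffer (45 mM each ethanolamine, NaH2PO4 and sodium acetate) at pH 7.4; compound at 100 µM final, 5% DMSO. Shaken 90 min at 25 °C, vacuum-filtered, filtrate diluted with ACN/DMSO. UV absorbance at λmax quantified against an external calibration curve (3.13–100 µM); result corrected by ×1.25.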

[7] = system: HEK-293T; experiment: Downregulation of PGES-2 level in HEK293T cells at 25 uM incubated for 2 to 8 hrs by Western blot analysis; assay type: functional, cell-based; conditions: Homo sapiens, time 2-8 hrs
How it was run: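 Uninfected 293T cells treated at 25 µM or with 0.1% DMSO and harvested at several times after treatment. Western blot with anti-PGES-2 antibody; β-actin as loading control.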

[8] = system: Vero C1008; experiment: Downregulation of PGES-2 level in African green monkey Vero E6 cells infected with SARS CoV-2 at 25 uM pre-infected for 90 mins followed by removal of viral inoculum and subsequent addition of compound measured after 24 hrs post-infection; assay type: functional, cell-based; conditions: Chlorocebus sabaeus, time 1350.0 min
[9] = system: MRC5; experiment: Downregulation of PGES-2 level in human MRC5 cells infected with HCoV-OC43 at 25 uM pre-infected for 90 mins followed by removal of viral inoculum and subsequent addition of compound measured after 48 hrs post-infection; assay type: functional, cell-based; conditions: time 2790.0 min
How it was run: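 MRC-5 cells infected with HCoV-OC43 for 90 min at 37 °C; inoculum removed, then treated at 25 µM or with 0.1% DMSO. Whole-cell lysates collected 48 h p.i. and blotted for PGES-2, normalised to β-actin.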

[10] = system: MRC5; experiment: Downregulation of PGES-2 level in human MRC5 cells infected with HCoV-229E at 25 uM pre-infected for 90 mins followed by removal of viral inoculum and subsequent addition of compound measured after 24 hrs post-infection; assay type: functional, cell-based; conditions: time 1350.0 min
[11] = Chemical stability of compound in DMEM at pH 7.4 assessed as compound remaining at 1 uM measured after 24 hrs by LC-MS analysis; assay type: physicochemical; conditions: read-out: Stability
How it was run: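 Compound at 1 and 10 µM (0.1% DMSO) incubated at 37 °C in DMEM pH 7.4 with 10% FBS and penicillin/streptomycin. Samples at 0 and 24 h, quenched in cold acetonitrile with labetalol internal standard, analysed by LC-MS/MS; duplicates.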

[12] = Metabolic stability in human liver microsomes assessed as half life measured upto 60 mins by LC/MS-MS analysis; assay type: ADME, Microsome
How it was run: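 Compound at 10 µM (0.1% DMSO) pre-incubated 5 min at 37 °C with human liver microsomes (0.5 mg/mL, 10-donor pool) in 0.1 M phosphate pH 7.4. Reaction started with 1 mM NADPH. Samples at 0, 5, 15, 30 and 60 min, quenched in cold acetonitrile with labetalol, analysed by LC-MS/MS; n=3.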

[13] = system: Human coronavirus OC43; experiment: Antiviral activity against HCoV-OC43 infected in human MRC5 cells incubated for 3 days by plaque reduction assay; assay type: functional, organism-based; conditions: Betacoronavirus 1, MRC5, 72 h
[14] = system: Human coronavirus 229E; experiment: Antiviral activity against HCoV-229E infected in human MRC5 cells incubated for 3 days by plaque reduction assay; assay type: functional, organism-based; conditions: MRC5, 72 h
[15] = system: SARS-CoV-2; experiment: Antiviral activity against SARS CoV-2 infected in human Calu-3 cells measured after 36 hrs; assay type: functional, organism-based; conditions: Severe acute respiratory syndrome coronavirus 2, Calu-3, 36 h
[16] = Cytotoxicity against human Calu-3 cells incubated for 72 hrs by MTT assay; assay type: toxicity, cell-based
[17] = molecular target: von Hippel-Lindau disease tumor suppressor-SARS-Cov-2 polyprotein (Severe acute respiratory syndrome coronavirus 2, UniProt P40337+P0DTD1); experiment: PROTAC activity at human VHL/virus-expressed MPro in human Calu-3 cells infected with SARS CoV-2 assessed as protein degradation incubated for 48 hrs by Western blot analysis; assay type: cell-based
Chain of von Hippel-Lindau disease tumor suppressor-SARS-Cov-2 polyprotein (P40337 whole entry, other chains not shown): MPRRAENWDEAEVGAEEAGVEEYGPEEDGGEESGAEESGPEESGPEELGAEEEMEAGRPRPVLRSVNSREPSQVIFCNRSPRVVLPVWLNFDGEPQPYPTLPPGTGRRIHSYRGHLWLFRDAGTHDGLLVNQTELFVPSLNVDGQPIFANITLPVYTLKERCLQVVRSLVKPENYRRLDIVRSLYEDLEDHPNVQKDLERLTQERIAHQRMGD

[18] = Cytotoxicity against African green monkey Vero cells; assay type: toxicity, cell-based; conditions: chlorocebus sabaeus
[19] = system: SARS-CoV-2; experiment: Antiviral activity against SARS CoV-2 NL/2020; assay type: functional, organism-based; conditions: Severe acute respiratory syndrome coronavirus 2, NL/2020
[20] = system: SARS-CoV-2; experiment: Antiviral activity against SARS CoV-2 infected in African green monkey Vero E6 cells assessed as reduction in viral replication by plaque reduction assay; assay type: functional, organism-based; conditions: Severe acute respiratory syndrome coronavirus 2

Question: For `COc1ccc2c(c1)c(CC(=O)N1CCN(CC(=O)N[C@H](C(=O)N3C[C@@H](O)C[C@H]3C(=O)N[C@@H](C)c3ccc(-c4scnc4C)cc3)C(C)(C)C)CC1)c(C)n2C(=O)c1ccc(Cl)cc1`, which Activity [1] is on record?
Answer: Toxic

Question: Which Kd [2] does the source give for `COc1ccc2c(c1)c(CC(=O)O)c(C)n2C(=O)c1ccc(Cl)cc1` [INDOMETHACIN] here?
Answer: 129 µM

Question: With `COc1ccc2c(c1)c(CC(=O)NCCCCCCCCCCNc1cc3c(cc1F)C(=O)N(C1CCC(=O)NC1=O)C3=O)c(C)n2C(=O)c1ccc(Cl)cc1` (stereo not drawn) as the compound, how does the CC50 at 72 h [3] read?
Answer: > 125 µM

Question: What about the EC50 [4] of the same compound?
Answer: > 25 µM

Question: With `COc1ccc2c(c1)c(CC(=O)N1CCN(CCOCCOCC(=O)N[C@H](C(=O)N3C[C@H](O)C[C@H]3C(=O)N[C@@H](C)c3ccc(-c4scnc4C)cc3)C(C)(C)C)CC1)c(C)n2C(=O)c1ccc(Cl)cc1` as the compound, how does the CC50 at 72 h [3] read?
Answer: > 125 µM

Question: What about the EC50 [4] of the same compound?
Answer: > 25 µM

Question: What about the CC50 at 72 h [5] of the same compound?
Answer: 22 µM

Question: What about the solubility kinetic at 1.5 h [6] of the same compound?
Answer: 7.7 µM (≈ 7.69 µg/mL)

Question: With `COc1ccc2c(c1)c(CC(=O)NCCCCCCC(=O)N[C@H](C(=O)N1C[C@H](O)C[C@H]1C(=O)N[C@@H](C)c1ccc(-c3scnc3C)cc1)C(C)(C)C)c(C)n2C(=O)c1ccc(Cl)cc1` as the compound, how does the CC50 at 72 h [3] read?
Answer: > 200 µM

Question: What about the CC50 at 72 h [5] of the same compound?
Answer: > 250 µM

Question: And the Activity [7]?
Answer: inactive

Question: What about the Activity [8] of the same compound?
Answer: inactive

Question: What about the Activity [9] of the same compound?
Answer: inactive

Question: What about the Activity [10] of the same compound?
Answer: inactive

Question: And the Kinetic_solubility [6]?
Answer: Bld

Question: With `COc1ccc2c(c1)c(CC(=O)NCCN1CCN(C(=O)CCC(=O)N[C@H](C(=O)N3C[C@H](O)C[C@H]3C(=O)N[C@@H](C)c3ccc(-c4scnc4C)cc3)C(C)(C)C)CC1)c(C)n2C(=O)c1ccc(Cl)cc1` as the compound, how does the CC50 at 72 h [3] read?
Answer: > 250 µM

Question: And the Activity [7]?
Answer: inactive

Question: And the Activity [8]?
Answer: inactive

Question: And the Activity [9]?
Answer: inactive

Question: What about the Activity [10] of the same compound?
Answer: inactive

Question: What about the solubility kinetic at 1.5 h [6] of the same compound?
Answer: 6 µM (≈ 5.97 µg/mL)

Question: And the remaining at 24 h, 1 µM [11]?
Answer: > 70%

Question: And the half-life [12]?
Answer: > 1 h

Question: What does the source list for `COc1ccc2c(c1)c(CC(=O)NCCCCCCNc1cc3c(cc1F)C(=O)N(C1CCC(=O)NC1=O)C3=O)c(C)n2C(=O)c1ccc(Cl)cc1` (stereo not drawn)?
Answer: CC50 at 72 h [3]: > 125 µM; EC50 [4]: > 25 µM

Question: With `COc1ccc2c(c1)c(CC(=O)N1CCN(CC(=O)N[C@H](C(=O)N3C[C@H](O)C[C@H]3C(=O)N[C@@H](C)c3ccc(-c4scnc4C)cc3)C(C)(C)C)CC1)c(C)n2C(=O)c1ccc(Cl)cc1` as the compound, how does the CC50 at 72 h [3] read?
Answer: > 125 µM

Question: And the EC50 [4]?
Answer: 10.8 µM

Question: What about the CC50 at 72 h [5] of the same compound?
Answer: > 125 µM

Question: And the EC50 [13]?
Answer: 1.6 µM

Question: What about the EC50 [14] of the same compound?
Answer: 6.5 µM

Question: And the Activity [7]?
Answer: inactive

Question: What about the Activity [8] of the same compound?
Answer: inactive

Question: What about the Activity [9] of the same compound?
Answer: inactive

Question: What about the Activity [10] of the same compound?
Answer: inactive

Question: And the EC50 [15]?
Answer: 0.89 µM

Question: And the CC50 at 72 h [16]?
Answer: > 125 µM

Question: What about the DC50 [17] of the same compound?
Answer: 1.34 µM

Question: What about the Kinetic_solubility [6] of the same compound?
Answer: Bld

Question: What about the remaining at 24 h, 1 µM [11] of the same compound?
Answer: > 70%

Question: And the half-life [12]?
Answer: > 1 h

Question: What does the source list for `COc1ccc2c(c1)c(CC(=O)NCCCCNc1cc3c(cc1F)C(=O)N(C1CCC(=O)NC1=O)C3=O)c(C)n2C(=O)c1ccc(Cl)cc1` (stereo not drawn)?
Answer: CC50 at 72 h [3]: > 125 µM; EC50 [4]: > 25 µM

Question: For `CC(C)(C)NC(=O)N[C@H](C(=O)N1C[C@H]2[C@@H]([C@H]1C(=O)NC(CC1CCC1)C(=O)C(N)=O)C2(C)C)C(C)(C)C` (stereo partly drawn) [BOCEPREVIR], which CC50 [18] is on record?
Answer: > 500 µM

Question: And the EC50 [19]?
Answer: 22 µM

Question: With `COc1ccc2c(c1)c(CC(=O)NCCN1CCN(C(=O)CCC(=O)N[C@H](C(=O)N3C[C@@H](O)C[C@H]3C(=O)N[C@@H](C)c3ccc(-c4scnc4C)cc3)C(C)(C)C)CC1)c(C)n2C(=O)c1ccc(Cl)cc1` as the compound, how does the Activity [20] read?
Answer: inactive

Question: What does the source list for `COc1ccc2c(c1)c(CC(=O)N1CCN(CCC(=O)N[C@H](C(=O)N3C[C@H](O)C[C@H]3C(=O)N[C@@H](C)c3ccc(-c4scnc4C)cc3)C(C)(C)C)CC1)c(C)n2C(=O)c1ccc(Cl)cc1`?
Answer: CC50 at 72 h [3]: > 125 µM; EC50 [4]: > 25 µM; CC50 at 72 h [5]: 13.5 µM; Kinetic_solubility [6]: Bld

Question: For `COc1ccc2c(c1)c(CC(=O)NCCCN1CCN(CCCNC(=O)CCC(=O)N[C@H](C(=O)N3C[C@H](O)C[C@H]3C(=O)N[C@@H](C)c3ccc(-c4scnc4C)cc3)C(C)(C)C)CC1)c(C)n2C(=O)c1ccc(Cl)cc1`, which CC50 at 72 h [3] is on record?
Answer: > 125 µM

Question: What about the EC50 [4] of the same compound?
Answer: > 25 µM

Question: And the CC50 at 72 h [5]?
Answer: > 125 µM

Question: And the EC50 [13]?
Answer: 16 µM

Question: And the EC50 [14]?
Answer: > 25 µM

Question: What about the solubility kinetic at 1.5 h [6] of the same compound?
Answer: 9.4 µM (≈ 10 µg/mL)

Question: Which CC50 at 72 h [3] does the source give for `COc1ccc2c(c1)c(CC(=O)NCCN1CCN(CCOCCOCC(=O)N[C@H](C(=O)N3C[C@H](O)C[C@H]3C(=O)N[C@@H](C)c3ccc(-c4scnc4C)cc3)C(C)(C)C)CC1)c(C)n2C(=O)c1ccc(Cl)cc1` here?
Answer: > 125 µM

Question: What about the EC50 [4] of the same compound?
Answer: > 25 µM

Question: And the CC50 at 72 h [5]?
Answer: 12.3 µM

Question: What about the solubility kinetic at 1.5 h [6] of the same compound?
Answer: 26 µM (≈ 27.1 µg/mL)

Question: With `COc1ccc2c(c1)c(CC(=O)N1CCN(CCCCCC(=O)N[C@H](C(=O)N3C[C@H](O)C[C@H]3C(=O)N[C@@H](C)c3ccc(-c4scnc4C)cc3)C(C)(C)C)CC1)c(C)n2C(=O)c1ccc(Cl)cc1` as the compound, how does the CC50 at 72 h [3] read?
Answer: > 125 µM

Question: And the EC50 [4]?
Answer: > 25 µM

Question: And the CC50 at 72 h [5]?
Answer: 20 µM

Question: And the Kinetic_solubility [6]?
Answer: Bld
